Rows were chosen to be rich in hits. Some 2.1% of all compounds tested hit in one or more screens of this group.
VIM-2 inhibitor – blocks Pseudomonas aeruginosa VIM-2 metallo-beta-lactamase; purified VIM-2, nitrocefin hydrolysis, epi-absorbance fluorescence; inhibition, % at 5.6 µM; 290,000 compounds, 0.89% hits; AID 1527;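 active = inhibition above the mean of all tested compounds plus 3 SD, cutoff set per screening run, cut at about 7.5% in these data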;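 note: red hydrolysis product quenches plate fluorescence so inhibitors raise well fluorescence; 0% = enzyme with DMSO and 100% = DMSO without enzyme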
bovine MsrA act – bovine methionine sulfoxide reductase A activation; activation, % at 10.6 µM; purified bovine MsrA, absorbance read-out; 360,000 compounds, 0.3% hits; in the data active = activation above about 7.5%;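 note: 0% = vehicle and 100% = reference activator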
MsrA inh – bovine MsrA inhibition; purified bovine MsrA, absorbance read-out; inhibition, % at 15.5 µM; 360,000 compounds, 0.75% hits; AID 651718; in the data active = inhibition above about 4.5%;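 note: 0% = vehicle wells with enzyme and 100% = reference inhibitor wells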
IMP-1 inh – inhibitors of Pseudomonas aeruginosa IMP-1 metallo-beta-lactamase; purified IMP-1, nitrocefin hydrolysis, epi-absorbance fluorescence; inhibition, % at 5.6 µM; 290,000 compounds, 0.45% hits;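 active = inhibition above the mean plus 3 SD of all compounds in the same screening run, cut at about 4.5% in these data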;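 note: 0% = IMP-1 with DMSO and 100% = DMSO wells lacking enzyme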
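System: Purified IMP-1 | Read-out basis: Percent enzyme inhibition | Controls: IMP-1 with DMSO as 0%, enzyme-free DMSO as 100% | Replicates: One well per compound | Doses: 5.6 µM nominal single concentration | Detection: Epi-absorbance fluorescence, 480 nm excitation, 530 nm emission | Incubation: 25 °C, 15 min preincubation, 25 min reaction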
PKA-R1A act – PKA-R1A complex activation; activation, % at 11.4 µM; P00514+P68181; PKA-R1A dissociation, Cy5-IP20 fluorescence polarization; scaled: DMSO 0%, 113 µM cGMP 100%; 340,000 compounds, 0.083% hits;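 active = percent activation above the mean of all tested compounds plus 3 SD, cut at about 19% in these data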;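 note: higher means more PKAc released from R1A so a rise in polarization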
PKA-R2B act – activates the human PKA-R2B holoenzyme complex; AID 504700; PKA-R2B holoenzyme dissociation, Cy5-IP20 fluorescence polarization; R2B truncated from residue 108, S112A mutant; 0% DMSO only, 100% 113 µM cGMP; 340,000 compounds, 0.079% hits; P22694+P31323; activation, % at 11.4 µM;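 active = activation above a cutoff set at the mean over all compounds plus 3 SD, cut at about 18% in these data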;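 note: higher means more holoenzyme dissociation and a rise in polarization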
Target sequence (P31323 whole entry, looked up, other chains not shown, the tested form may be a part): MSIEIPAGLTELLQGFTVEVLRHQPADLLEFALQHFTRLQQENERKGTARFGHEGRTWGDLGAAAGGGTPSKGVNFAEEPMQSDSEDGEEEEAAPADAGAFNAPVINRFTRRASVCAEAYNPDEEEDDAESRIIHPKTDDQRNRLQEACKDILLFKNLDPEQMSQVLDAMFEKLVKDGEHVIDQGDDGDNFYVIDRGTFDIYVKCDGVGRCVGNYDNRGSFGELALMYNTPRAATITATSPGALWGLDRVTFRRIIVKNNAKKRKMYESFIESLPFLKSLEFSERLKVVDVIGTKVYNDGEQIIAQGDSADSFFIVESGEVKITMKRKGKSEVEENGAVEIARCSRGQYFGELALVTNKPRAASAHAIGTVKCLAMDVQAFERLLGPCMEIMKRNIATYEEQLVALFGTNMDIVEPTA
An asterisk follows results filed as active; x = no result shown; ! = repeats disagree.

SMILES	VIM-2 inhibitor	bovine MsrA act	MsrA inh	IMP-1 inh	PKA-R1A act	PKA-R2B act
Cc1cc(-c2[nH]nc3c2C(c2cccc(O)c2)C(C#N)=C(N)O3)c(C)s1 (stereo unspecified)	3	-6	-1	6.8*	2	-7
CCOC(=O)C1CCN(C(=O)COC(=O)c2oc3ccccc3c2C)CC1	x	-3	-1	x	0	-8
O=C(CCCOc1ccc(Cl)cc1Cl)NC(Cc1ccccc1)C(=O)O (stereo unspecified)	x	-8	-1	x	-5	12
Cc1cc(C(=O)N/N=C/c2sccc2C)no1	-4	-5	3	-2	-6	-4
C=CCN1C[C@@H](COCc2ccccc2)OCCS1(=O)=O	x	x	3	x	x	x
COC(=O)[C@]1(C)N[C@H](CN(C)S(=O)(=O)c2ccc(OC(F)(F)F)cc2)[C@@H]2C(=O)N(Cc3ccccc3)C(=O)[C@@H]21	x	0	-1	x	-4	4
Oc1ccccc1/C=N/Nc1ccccc1	-1	-2	2	-3	9	-1
CN(C)c1ccc(CNC(=O)C2Cc3c(-c4cccc(C(N)=O)c4)ccnc3O2)cc1 (stereo unspecified)	x	-2	0	x	x	x
CCNc1c(NC(=O)c2cccs2)c(=O)oc2ccccc12	-2	-11	0	-2	5	-9
COc1ccc(S(=O)(=O)Nc2cccnc2)c(C)c1C	-1	0	0	4.6*	0	-3
N#Cc1c(C(F)(F)F)cc(-c2cccc(Cl)c2)[nH]c1=O	8.7*	0	1	0	-1	2
CC(C)c1cccc(C2=CC(=O)C[C@H](c3ccc4c(c3)OCO4)C2)c1	x	-3	2	x	-15	-2
CN(C)c1ccc(CNC(=O)CCc2ccc(S(=O)(=O)N3CCCCCC3)cc2)cc1	x	-5	-1	x	-4	-2
CCOC(=O)c1sc(N/N=C/c2ccc(N(C)C)cc2)nc1C	-4	-6	2	-4	-8	-9
O=C(CCS(=O)(=O)c1ccc(Br)cc1)NCc1ccco1	-2	-1	0	20*	5	5
CCc1nc2c(OCc3cc(Cl)cc(Cl)c3)cccn2c1N(C)C(=O)Nc1ccccc1OC	x	-1	0	x	x	x
O=C(Cn1[nH]c(=O)c2ccccc2c1=O)NC1CCCCCC1	-4	-2	-1	-3	5	-5
Oc1ccc(/C=N/n2c(-c3ccccc3)n[nH]c2=S)cc1	9.2*	-1	1	0	-9	1
CN1C(=O)NC(c2ccc(O)cc2)C(C(=O)c2cccs2)C1(O)C(F)(F)F (stereo unspecified)	-1	-11	4.5*	-1	-8	-2
C=CCNC(=O)/C(=C\C=C\c1ccccc1)NC(=O)c1ccccc1Cl	-2	-5	4	-4	2	-12
COc1cc(OC)c2c(C)cc(=O)oc2c1	3	-15	3	4.9*	0	1
COc1ccc(/C=C\c2nc(=O)c3ccccc3o2)cc1	-2	-5	4.7*	-4	0	-5
COc1cccc(-c2cc(C(=O)N/N=C/c3cccc(OC)c3OC)c3ccccc3n2)c1	x	-2	1	x	3	9
O=C(NCc1ccccc1)c1sc(=S)n2c1[nH]c(=O)c1ccccc12	-1	2	0	-2	-6	-11
COC(=O)c1ccccc1NC(=O)CCS(=O)(=O)c1ccc(Br)cc1	-2	0	3	35*	12	-8
SMILES	VIM-2 inhibitor	bovine MsrA act	MsrA inh	IMP-1 inh	PKA-R1A act	PKA-R2B act
CCCc1[nH][nH]c(=O)c1C(c1ccc(Br)cc1)C(C#N)C#N (stereo unspecified)	8.8*	-9	0	-2	-4	-1
O=C(Nc1ccc(Cl)cc1)OCc1cn(-c2ccccc2)nn1	-3	-4	2	7.5*	-12	-1
CCN1CCN(C(=O)c2cc3c(-c4ccc(Cl)cc4)nn(C)c3s2)CC1	11*	-10	-1	0	-2	1
CCCCOCCCNC(=O)C[C@@H]1C[C@@]2(C(=O)OC)CCCCC=C2N(Cc2ccco2)C1=O	x	0	0	x	x	x
COc1ccc(S(=O)(=O)Nc2ccncc2)c(C)c1C	-4	-4	-1	-3	-2	0
CC(=O)c1ccc(NC(=O)c2ccc(NC(=O)c3ccco3)cc2)cc1	3	-3	x	19*	-5	0
Cc1nc2c(ccc3nc(NC(=O)C4CC4)sc32)s1	8.6*	-4	0	-2	-17	-7
CSCC(=O)NCC1(N(C)Cc2ccccc2)Cc2ccccc2C1	0	-2	0	-1	12	-3
O=C(O)c1cccc2cc(-c3ccccc3)oc(=O)c12	5	-4	2	4.8*	-1	-1
Cc1onc(-c2ccccc2)c1C(=O)N/N=C/c1ccc([N+](=O)[O-])c(O)c1	-3	-3	1	-4	-5	0
N#C/C(=C\c1cccc(O)c1)C(=O)N1CCCCC1	0	-3	0	0	7	-3
COCCn1c(=N)c(S(=O)(=O)c2ccc(F)cc2)cc2c(=O)n3cccc(C)c3nc21	8.9*	-3	-1	-3	-11	1
CCCCCCCCN1C(=O)[C@H](CC(=O)NCCCOC)C[C@@]2(C(=O)OCC)CCCC=C12	x	-8	1	x	x	x
CCCCCn1c(N)c(-c2nc3ccccc3s2)c2c([N+](=O)[O-])nn(C)c(=O)c21	0	-16	x	6.9*	10	-5
O=C(O)C(Cc1ccccc1)n1cccc1 (stereo unspecified)	-2	-4	0	-1	1	-1
COc1ccc(-c2ccc(CCC(=O)O)n2CC(C)C)cc1	2	-5	-1	7.1*	-6	10
CC(C)Oc1ccc(C(CCN)C2CCCCC2)cc1 (stereo unspecified)	-2	2	-2	-2	7	0
COc1ncnc2c1ncn2CCCNCc1ccco1	x	-3	2	x	2	-3
O=C(Nc1ccncc1)c1ccc(Cl)c(S(=O)(=O)N2CCCC2)c1	x	-7	2	x	-9	-7
COC(=O)C(CC(C)C)N(Cc1ccc(Br)cc1)S(=O)(=O)CCl (stereo unspecified)	x	x	-1	x	x	x
C/C(=N/Nc1ccc(C(=O)O)cc1)c1ccc(O)c(O)c1O	1	-9	4.6*	-3	2	-12
CN(C)c1ccc(CN(C(=O)COc2ccc(F)cc2)C2CCS(=O)(=O)C2)cc1 (stereo unspecified)	-1	8.2*	x	-2	-9	4
